# Screens from PubChem BioAssay.
# The entries come from a sample that favours hits as a whole.
# HUVEC inhibit: blocks proliferation of human endothelial cells; HUVEC proliferation, CellTiter-Glo luminescence, 72 h; active compounds read low; viability, % at 10 µM (by protocol); 86,000 tested, 1.1% active;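 active = viability at or below 30%; inactive = viability above 30%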;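 also: 100% = median luminescence of DMSO-only cell control wells on each plate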
# H69AR growth 86K: growth inhibitors of human H69AR lung tumor cells; H69AR lung tumor viability, ATP luminescence, 72 h; active compounds read low; viability, % at 10 µM; 85,000 tested, 6% active; AID 598;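 active = viability at or below 40%; inactive = viability above 40%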;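 also: multidrug resistant small cell line overexpressing MRP-1 efflux transporter; 100% = mean luminescence of untreated control wells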
# Pyk2 oligo antag: blocks oligomerization of human Pyk2 in cells. Q14289. Q293 cells, Pyk2 FERM NanoBiT luminescence; active compounds read low. z-score (the deposit names both 25 µM and 10 µM). 99,000 tested, 0.83% active;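 active = Z-score of -3 or lower, scaled per plate to the spread of control and sample wells; inactive = z-score above -3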;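 also: negative z-score means lost luminescence so less FERM oligomerization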
# bCat KO growth: beta-catenin-lacking colon tumor cell growth suppression. viability, % at 10 µM. HCT116 beta-catenin knockout viability, CellTiter-Glo, 60 h; active compounds read low. AID 818. 140,000 tested, 1.5% active;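 active = viability at or under a set limit, the compound median less 4 SD, cut at about 6% in these data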;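 also: 0% = Hyamine 1622 control at 20 µM and 100% = untreated cell control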
# Lung fibro prol: blocks proliferation of human lung fibroblasts; LL 47 human lung fibroblast viability, ATP luminescence; active compounds read low; viability, % at 10 µM; 85,000 tested, 1.1% active; AID 719;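 active = viability at or below 50% in the single dose screen; inactive = viability above 50%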;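 also: compound exposure lasted 72 h before the ATP readout; 100% = median luminescence of untreated cell-only wells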
#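 Test system: LL 47 human lung fibroblasts; Quantity: 1,150 cells/well; Buffer or medium: IMEM plus 15% FBS; Dosing: tenfold compound dosing solution, DMSO at 0.1%; Timing: overnight cell rest, 72 h compound treatment at 37 °C; Detection: ATP-based CellTiter-Glo luminescent readout; Read-out basis: viability percentage against median untreated-cell control; Controls: cell-only wells, no compound.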
# HCT116 PTEN-null: PTEN-deleted cell growth suppression; AID 827; viability, % at 10 µM; HCT116 PTEN-null viability, CellTiter-Glo, 60 h; active compounds read low; 140,000 tested, 1.2% active;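 active = viability at or below a set limit, 4 SD under the median of all tested compounds, cut at about 3.7% in these data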;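 also: PTEN knockout HCT116 line with beta catenin targeted HCT116 as companion control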
# * hit, by the source's call; . = not tested or not shown.
SMILES,HUVEC inhibit,H69AR growth 86K,Pyk2 oligo antag,bCat KO growth,Lung fibro prol,HCT116 PTEN-null
CCOc1cc(/C=N/N=C(/N)c2nonc2N)cc(Br)c1OCc1ccc(Cl)cc1,22*,18*,-0.23,100,29*,108
N#CC1=C(SCC(=O)NC23CC4CC(CC(C4)C2)C3)NC(=O)C(C#N)C12CCCCC2 (stereo unspecified),56,9.1*,-3.3*,50,80,39
O=C(COC(=O)c1cccc(C(=O)OCC(=O)NCc2ccc(F)cc2)n1)NCc1ccc(F)cc1,.,.,.,95,.,100
CN(C)c1ccc(C(=O)OCC(=O)NCC2CCCO2)cc1 (stereo unspecified),.,.,0.53,95,.,110
Cc1cccc(NC(=O)c2oc3ccc(S(=O)(=O)N4CCOCC4)cc3c2C)c1C,71,35*,-1.4,86,103,75
COc1cccc2sc(Nc3nnc(-c4cccs4)o3)nc12,2.8*,23*,-0.11,2.6*,41*,8
COc1ccc(C(=O)N/N=C/C(Br)=C/c2ccccc2)cc1,.,.,.,100,.,104
O=C(Nc1ccc2snnc2c1)N1CCN(c2ccccc2)CC1,113,80,0.38,73,99,82
CCOC(=O)c1sc(-c2ccccc2)cc1NC(=O)Nc1ccc([N+](=O)[O-])cc1,.,.,.,10,.,5
Cc1cccc2cc(C#N)c(SCC(=O)N3CCC(C)CC3)nc12,82,82,-2.5,108,92,110
COC(=O)c1cnn2c(C(F)(F)F)cc(-c3ccccc3)nc12,110,80,-0.88,89,105,91
CCOc1cc(C(=S)N2CCCCC2)ccc1OCC(=O)NCc1ccccc1,105,23*,1.2,93,98,98
O=C(c1cnn2c(C(F)(F)F)cc(-c3ccccc3)nc12)N1CCCc2ccccc21,87,36*,0.42,94,91,98
Cc1nc2ncnn2c(N2CCN(c3cccc(C(F)(F)F)c3)CC2)c1C,82,33*,0.08,24,95,28
CCSc1ncnc2c1sc1nc3c(cc12)COC(C)(C)C3,.,.,.,94,.,80
O=C(NCc1cccnc1)c1csc2c1CCCC2,.,.,.,86,.,102
O=C(Cn1nnc2ccccc21)OCC(=O)c1ccc(Cl)c(Cl)c1,92,98,-4*,95,97,92
Cn1c(SCC(=O)N2CCCCCC2)nc2c([nH]c3ccccc32)c1=O,81,38*,-0.7,85,67,92
CCOC(=O)c1c(NC(=O)Cc2cccs2)sc(C(=O)NC2CCCC2)c1C,50,28*,3.5,84,75,85
CCOc1ccc2nc(NC(=O)c3ccc(OCC4CCCO4)cc3)sc2c1 (stereo unspecified),.,.,.,67,.,58
CN1CCN(c2ccccc2NC(=O)c2cccc(OCc3ccccc3)c2)CC1,8.2*,11*,1.5,27,76,35
CCCCCC(=O)N(O)C1CC(=O)N(c2ccccc2)C1=O (stereo unspecified),97,35*,0.59,74,101,76
O=C(NNC1=C(C(=O)C(F)(F)F)CCC1)c1ccc(Br)cc1,31,54,-0.15,85,68,100
Cc1cc(=O)oc2cc(OC(C)C(=O)N3CCOCC3)ccc12 (stereo unspecified),93,97,-0.09,93,104,93
COc1ccc(C(c2nnnn2CC2CCCO2)N2CCN(c3ccccc3)CC2)cc1 (stereo unspecified),.,.,-1.4,99,.,100
SMILES,HUVEC inhibit,H69AR growth 86K,Pyk2 oligo antag,bCat KO growth,Lung fibro prol,HCT116 PTEN-null
N#Cc1c(N)oc(-c2ccc3c(c2)OCO3)c1-c1ccc2c(c1)OCO2,96,22*,-1.4,39,99,26
CCCCC(=O)NC(Nc1nc(C2CC2)cs1)(C(=O)OCC)C(F)(F)F (stereo unspecified),95,93,-0.14,93,95,79
COC(=O)C1=C(CN2CCc3ccccc32)NC(=O)NC1c1cc(C)ccc1C (stereo unspecified),85,34*,-0.87,58,89,41
Cc1ccc(C2NC(=O)c3c(sc4c3CCN(C)C4)N2)o1 (stereo unspecified),98,61,1.2,91,112,90
Cc1nc(N2CCN(C)CC2)c2c(C)c(C(=O)Nc3ccc(C)c(F)c3)sc2n1,3.7*,49,0.18,11,43*,10
Cc1ccc(-c2cc(-c3ccccc3Cl)[nH]n2)c(O)c1,36,1.9*,-0.42,26,66,44
Cc1ccc(OCC(=O)N/N=C/c2ccc([N+](=O)[O-])o2)cc1,.,.,1.8,90,.,108
Cc1ccccc1NC(=S)NC1(C)CCS(=O)(=O)C1 (stereo unspecified),.,.,.,93,.,85
CCOC(=O)c1ccc(N/C=C/C(=O)c2ccc(OC)c(OC)c2)cc1,.,.,0.66,92,.,84
COc1ccc(/C=C/C(=O)NCC(=O)N/N=C/c2cc(Br)ccc2OC)cc1,72,56,-1.6,65,93,73
CCCn1c(N)c(C(=O)CSc2nc3ccccc3n2CCC#N)c(=O)n(C)c1=O,74,88,0.37,98,93,100
COc1ccc(C(=O)NN2CC(O)=C(c3nc4ccccc4n3C)C2=N)cc1OC,.,.,0.93,105,.,98
Cc1cc(N2CCC(N(C)C3CCCC3)CC2)nc2cc(O)ccc12,76,1.1*,.,76,66,78
Cc1cc(SCC(=O)N/N=C/c2ccc(O)cc2O)c(C)cc1Br,35,26*,-0.73,9,37*,9
CC(=O)Oc1cc2oc(=O)cc(C)c2cc1OC(C)=O,78,36*,0.08,59,84,74
Cc1onc(-c2c(Cl)cccc2Cl)c1C(=O)N1CCc2ccccc2C1,91,81,0.43,72,94,64
CCOc1cc(-c2nc3ccccn3c2NCC2CCCO2)ccc1O (stereo unspecified),70,28*,0.41,72,98,72
CCOc1ccc(OCC)c(NC(=O)C2CCCN(S(=O)(=O)c3c(C)noc3C)C2)c1 (stereo unspecified),78,19*,0.16,18,82,22
O=C(/C=C/c1ccccc1)CC(O)(c1ccccc1)C(F)(F)F (stereo unspecified),26*,2.0*,-2.6,3.9*,35*,.
CCN(CC)c1ccc(/C=N/NC(=O)c2cccc(S(=O)(=O)Nc3ccccc3OC)c2)c(O)c1,.,.,.,5.3*,.,10
CCOc1ccc2nc(NC(=O)CN3CCC(n4nnc5cc(F)ccc54)CC3)sc2c1,9.2*,41,-3.3*,10,89,12
O=C(NC1(C(F)(F)F)NC(=O)N(C2CCCCC2)C1=O)c1cccs1 (stereo unspecified),94,104,-0.32,99,98,91
Cc1onc(-c2ccccc2Cl)c1C(=O)N1CCN(C(=O)c2ccco2)CC1,95,95,-0.28,85,101,86
CCOC(=O)C1=C(O)/C(=C\c2cccs2)N=C1C,.,.,.,96,.,103
